Laboratory results published in ChEMBL document CHEMBL4038350 (J Med Chem, 2017).
pEC50: −log10 of the molar value. Non-standard residues stand in square brackets, D forms with d. Residues, ends and D or L forms follow the SMILES beside them.

Experiments:
Format in all cases: functional, cell-based
[1] = molecular target: Melanocortin receptor 5 (Mus musculus) (UniProt P41149); assay: Inverse agonist activity at mouse melanocortin receptor 5 expressed in HEK293 cells assessed as decrease in cAMP accumulation at 160 nM after 2 hrs by AlphaScreen assay relative to control; parameters: scale not given: the % may be the effect or the level left
Sequence of Melanocortin receptor 5 (Mus musculus) (P41149 whole entry): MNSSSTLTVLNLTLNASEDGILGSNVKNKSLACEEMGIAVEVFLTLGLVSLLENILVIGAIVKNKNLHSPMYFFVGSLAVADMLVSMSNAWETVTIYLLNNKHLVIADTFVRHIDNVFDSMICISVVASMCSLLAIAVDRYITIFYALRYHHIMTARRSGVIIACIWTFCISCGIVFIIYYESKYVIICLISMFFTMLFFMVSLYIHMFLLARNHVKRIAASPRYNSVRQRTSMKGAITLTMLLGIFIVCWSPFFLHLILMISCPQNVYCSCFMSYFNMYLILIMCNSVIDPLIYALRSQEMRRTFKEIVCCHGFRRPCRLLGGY
In short: (§1)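 In mouse MC5R-HEK293 cells, cAMP was measured by AlphaScreen after 2 h peptide exposure (10−4 to 10−13 M) at room temperature. Each replicate was normalized to its signal at 10−10 M. For sigmoidal curves, percent inverse agonism was the change from basal to the high-concentration plateau. Apparent potency was taken as the curve inflection point. Three independent experiments were run.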

Melanocortin receptor 3 [2] = molecular target: T1, Melanocortin receptor 3 (Mus musculus, UniProt P33033); assay: Antagonist activity at mouse melanocortin receptor 3 expressed in HEK293 cells assessed as inhibition of NDP-MSH-induced cAMP accumulation after 2 hrs by AlphaScreen assay; conditions: read-out: pA2 (converted)
T1 sequence (P33033 whole entry): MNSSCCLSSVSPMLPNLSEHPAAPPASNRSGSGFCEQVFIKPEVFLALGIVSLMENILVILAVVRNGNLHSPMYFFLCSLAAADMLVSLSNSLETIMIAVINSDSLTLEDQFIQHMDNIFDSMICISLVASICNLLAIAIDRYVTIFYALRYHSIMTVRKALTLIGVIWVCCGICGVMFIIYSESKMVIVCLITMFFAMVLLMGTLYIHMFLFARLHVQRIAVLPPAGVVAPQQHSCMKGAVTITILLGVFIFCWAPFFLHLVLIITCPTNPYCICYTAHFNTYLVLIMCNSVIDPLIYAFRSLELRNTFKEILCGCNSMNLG

Melanocortin receptor 3 [3] = molecular target: T1, Melanocortin receptor 3; assay: Agonist activity at mouse melanocortin receptor 3 expressed in HEK293 cells assessed as increase in cAMP accumulation after 2 hrs by AlphaScreen assay
[4] = molecular target: Melanocortin receptor 5 (Mus musculus) (UniProt P41149); assay: Inverse agonist activity at mouse melanocortin receptor 5 expressed in HEK293 cells assessed as decrease in cAMP accumulation at 50 nM after 2 hrs by AlphaScreen assay relative to control; parameters: scale not given: the % may be the effect or the level left; in short: as §1
Melanocortin receptor 4 [5] = molecular target: T2, Melanocortin receptor 4 (Mus musculus, UniProt P56450); assay: Antagonist activity at mouse melanocortin receptor 4 expressed in HEK293 cells assessed as inhibition of NDP-MSH-induced cAMP accumulation after 2 hrs by AlphaScreen assay; conditions: read-out: pA2 (converted)
T2 sequence (P56450 whole entry): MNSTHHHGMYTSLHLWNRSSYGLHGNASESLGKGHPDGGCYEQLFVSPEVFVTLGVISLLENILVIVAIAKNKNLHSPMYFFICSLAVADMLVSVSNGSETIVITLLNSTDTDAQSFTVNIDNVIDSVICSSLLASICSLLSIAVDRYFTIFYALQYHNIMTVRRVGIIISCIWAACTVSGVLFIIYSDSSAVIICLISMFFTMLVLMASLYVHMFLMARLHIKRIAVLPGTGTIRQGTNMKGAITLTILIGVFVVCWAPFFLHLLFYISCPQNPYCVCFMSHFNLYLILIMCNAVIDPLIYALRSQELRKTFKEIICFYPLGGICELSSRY

[6] = molecular target: Melanocyte-stimulating hormone receptor (Mus musculus, UniProt Q01727); assay: Agonist activity at mouse melanocortin receptor 1 expressed in HEK293 cells assessed as increase in cAMP accumulation after 2 hrs by AlphaScreen assay
Sequence of Melanocyte-stimulating hormone receptor (Q01727 whole entry): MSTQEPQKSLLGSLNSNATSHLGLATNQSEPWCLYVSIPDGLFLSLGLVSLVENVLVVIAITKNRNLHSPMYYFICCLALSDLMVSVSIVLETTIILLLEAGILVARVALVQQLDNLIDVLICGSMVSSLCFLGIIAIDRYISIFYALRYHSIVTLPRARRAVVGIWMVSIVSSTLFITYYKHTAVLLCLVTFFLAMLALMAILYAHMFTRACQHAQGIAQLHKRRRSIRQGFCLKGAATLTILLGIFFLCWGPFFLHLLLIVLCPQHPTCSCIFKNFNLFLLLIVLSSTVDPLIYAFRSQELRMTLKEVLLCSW
In short: (§2)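 Donor beads and biotin-cAMP in lysis buffer followed for 2 h. The AlphaScreen signal was read. EC50 came from nonlinear least-squares fits, duplicates, at least three independent experiments.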

Melanocortin receptor 4 [7] = molecular target: T2, Melanocortin receptor 4; assay: Agonist activity at mouse melanocortin receptor 4 expressed in HEK293 cells assessed as increase in cAMP accumulation after 2 hrs by AlphaScreen assay
[8] = molecular target: Melanocortin receptor 5 (Mus musculus) (UniProt P41149); assay: Inverse agonist activity at mouse melanocortin receptor 5 expressed in HEK293 cells assessed as decrease in cAMP accumulation at 140 nM after 2 hrs by AlphaScreen assay relative to control; parameters: scale not given: the % may be the effect or the level left; in short: as §1
Melanocortin receptor 5 = Melanocortin receptor 5 (Mus musculus, UniProt P41149); assay: Agonist activity at mouse melanocortin receptor 5 expressed in HEK293 cells assessed as increase in cAMP accumulation after 2 hrs by AlphaScreen assay; in short: as §2
Sequence of Melanocortin receptor 5 (P41149 whole entry): as the sequence (P41149 whole entry) above

[9] = molecular target: Melanocyte-stimulating hormone receptor (Mus musculus) (UniProt Q01727); assay: Partial agonist activity at mouse melanocortin receptor 1 expressed in HEK293 cells assessed as increase in cAMP accumulation after 2 hrs by AlphaScreen assay relative to NDP
Sequence of Melanocyte-stimulating hormone receptor (Mus musculus) (Q01727 whole entry, looked up): as the sequence (Q01727 whole entry) above
In short: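 Mouse MC1R stably expressed in HEK293 cells, stimulated for 2 hr at room temperature in the dark. Peptide at 10−4 to 10−13 M in HBSS/HEPES buffer with 0.5 mM IBMX and 0.1% BSA, pH 7.4; forskolin 10−4 M. AlphaScreen cAMP detection after lysis and a further 2 hr. Signal normalized to maximal NDP-MSH response.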

[10] = molecular target: Melanocortin receptor 5 (Mus musculus) (UniProt P41149); assay: Inverse agonist activity at mouse melanocortin receptor 5 expressed in HEK293 cells assessed as decrease in cAMP accumulation at 250 nM after 2 hrs by AlphaScreen assay relative to control; parameters: scale not given: the % may be the effect or the level left; in short: as §1
[11] = molecular target: Melanocortin receptor 5 (Mus musculus) (UniProt P41149); assay: Inverse agonist activity at mouse melanocortin receptor 5 expressed in HEK293 cells assessed as decrease in cAMP accumulation at 60 nM after 2 hrs by AlphaScreen assay relative to control; parameters: scale not given: the % may be the effect or the level left; in short: as §1
[12] = molecular target: Melanocyte-stimulating hormone receptor (Mus musculus) (UniProt Q01727); assay: Agonist activity at mouse melanocortin receptor 1 expressed in HEK293 cells assessed as increase in cAMP accumulation at 100 uM after 2 hrs by AlphaScreen assay relative to control
In short: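 Cyclic peptides were dissolved in DMSO. Receptor-expressing HEK293 cells in IBMX-containing stimulation buffer (pH 7.4) were stimulated for 2 h at room temperature. cAMP was then detected by competitive AlphaScreen after a 2 h lysis/bead step. […] Values come from at least three independent experiments.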

[13] = molecular target: Melanocortin receptor 5 (Mus musculus) (UniProt P41149); assay: Inverse agonist activity at mouse melanocortin receptor 5 expressed in HEK293 cells assessed as decrease in cAMP accumulation at 130 nM after 2 hrs by AlphaScreen assay relative to control; parameters: scale not given: the % may be the effect or the level left; in short: as §1

Compound | Kb (Melanocortin receptor 3 [2]) | pEC50 (Melanocortin receptor 3 [3]) | Kb (Melanocortin receptor 4 [5]) | pEC50 [6] | pEC50 (Melanocortin receptor 4 [7]) | other results
CCC1NC(=O)[C@H](Cc2ccccc2)NC(=O)[C@H](Cc2ccccc2)NC(=O)[C@H](CCCNC(=N)N)NC(=O)[C@@H]2CCCN2C(=O)[C@H]2CCCN2C(=O)[C@H](Cc2ccccc2)NC(=O)[C@H](C)NC1=O (some centres undefined) | > 3.16 µM | < 4.00 |  |  |  | Activity [1]: 20%
C[C@@H]1NC(=O)[C@H]([C@@H](C)O)NC(=O)[C@H](Cc2ccccc2)NC(=O)[C@H](Cc2ccccc2)NC(=O)[C@H](CCCNC(=N)N)NC(=O)[C@@H]2CCCN2C(=O)[C@H]2CCCN2C(=O)[C@H](Cc2ccccc2)NC1=O (cyclo(RFFTAF[dP]P)) | 0.398 µM | < 4.00 | 0.0174 µM | < 4.00 | < 4.00 | Activity [4]: 20%
C[C@@H]1NC(=O)[C@H](CO)NC(=O)[C@H](Cc2ccccc2)NC(=O)[C@H](Cc2ccccc2)NC(=O)[C@H](CCCNC(=N)N)NC(=O)[C@@H]2CCCN2C(=O)[C@H]2CCCN2C(=O)[C@H](Cc2ccccc2)NC1=O | 1.26 µM | < 4.00 | 0.02 µM | < 4.00 | < 4.00 | Activity [8]: 25%
N=C(N)NCCC[C@@H]1NC(=O)[C@@H]2CCCN2C(=O)[C@H]2CCCN2C(=O)[C@H](Cc2ccccc2)NC(=O)[C@H](Cc2c[nH]cn2)NC(=O)[C@H](CC(N)=O)NC(=O)[C@H](Cc2ccccc2)NC(=O)[C@H](Cc2ccccc2)NC1=O (cyclo(RFFNHF[dP]P)) | > 3.16 µM | < 4.00 | 0.851 µM | 5.59 | < 4.00 | pEC50 (Melanocortin receptor 5): < 4.00; Activity [9]: 40%
C[C@@H]1NC(=O)[C@H](C)NC(=O)[C@H](Cc2ccccc2)NC(=O)[C@H](Cc2ccccc2)NC(=O)[C@H](CCCNC(=N)N)NC(=O)[C@@H]2CCCN2C(=O)[C@H]2CCCN2C(=O)[C@H](Cc2ccccc2)NC1=O | > 3.16 µM | < 4.00 | 0.0479 µM | < 4.00 | < 4.00 | Activity [10]: 20%
C[C@@H]1NC(=O)[C@H](CN)NC(=O)[C@H](Cc2ccccc2)NC(=O)[C@H](Cc2ccccc2)NC(=O)[C@H](CCCNC(=N)N)NC(=O)[C@@H]2CCCN2C(=O)[C@H]2CCCN2C(=O)[C@H](Cc2ccccc2)NC1=O | 0.302 µM | < 4.00 |  |  |  | Activity [11]: 15%; Activity [12]: 30%
C[C@@H]1NC(=O)[C@H](CC(N)=O)NC(=O)[C@H](Cc2ccccc2)NC(=O)[C@H](Cc2ccccc2)NC(=O)[C@H](CCCNC(=N)N)NC(=O)[C@@H]2CCCN2C(=O)[C@H]2CCCN2C(=O)[C@H](Cc2ccccc2)NC1=O |  |  |  |  |  | Activity [13]: 10%; Activity [12]: 25%
